This is an account of results in PubChem BioAssay.

The nature of test [1]: inhibitors of TNFa-induced NFkB p65 translocation, primary screen, imaging, HUVEC, MLSMR starter and 10KST1 sets (AID 438;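 active means inhibition above 20% together with a positive visual image hit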;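 further: compound added about 3h40 before a 20 min TNFalpha stimulation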;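 on inhibition: signal is the nuclear over cytoplasmic p65 intensity ratio per well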). To be noted: HUVEC TNFa-induced p65 nuclear translocation; cell count: measured here: nuclei count (cytotoxicity indicator), at 2.08 µM; inhibition: at 2 µM, stronger effect = higher value, 0% TNFa-plus-vehicle, 100% no-TNFa wells.
Test [2] can be described thus: endothelial E-selectin expression blockers – imaging, HUVEC, immunofluorescence, MLSMR starter and 10KST1 sets, primary screen (AID 487).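 On inhibition: signal is fraction of cell area covered by stained E-selectin grains.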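 On nuclei count: 100% = median nuclei count of all wells on the same plate.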 To be noted: HUVEC TNFalpha-induced E-selectin immunofluorescence imaging, at 2 µM; inhibition: stronger effect = higher value; nuclei count: measured here: cell number, toxicity.
A short description of test [3]: Primary imaging screen for DUSP6 inhibitors that restore phospho-Erk in transfected HeLa cells, chemical complementation (AID 609;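 active means compounds giving at least 50% inhibition in the cell-based MKP-3 phosphatase rescue imaging test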;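 on inhibition: phospho-Erk level distribution per well compared with pooled transfected vehicle control wells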). To be noted: HeLa MKP-3 transfected, phospho-Erk imaging KS statistic, at 10 µM, cells stimulated with TPA for 15 min.
Test [4] deals with Dual specificity protein phosphatase 6 (Homo sapiens) (UniProt Q16828). The test is described as above. To be noted: HeLa MKP-3 transfected, phospho-Erk imaging KS statistic; at 10 µM; stronger effect = higher value; cells stimulated with TPA for 15 min.
Sequence of Dual specificity protein phosphatase 6 (Homo sapiens) (Q16828 whole entry, looked up): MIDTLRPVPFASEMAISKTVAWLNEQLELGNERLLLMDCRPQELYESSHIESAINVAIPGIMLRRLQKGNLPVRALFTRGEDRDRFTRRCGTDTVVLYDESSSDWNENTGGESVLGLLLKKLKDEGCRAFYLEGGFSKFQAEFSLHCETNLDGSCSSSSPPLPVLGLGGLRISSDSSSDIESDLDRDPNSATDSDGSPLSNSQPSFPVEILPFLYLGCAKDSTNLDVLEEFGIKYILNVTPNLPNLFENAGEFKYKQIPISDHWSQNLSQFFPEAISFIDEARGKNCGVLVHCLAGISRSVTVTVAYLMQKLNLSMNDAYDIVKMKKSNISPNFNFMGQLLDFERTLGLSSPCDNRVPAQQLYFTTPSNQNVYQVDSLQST
The target of test [5] is Voltage-gated potassium channel subunit beta-2 (Rattus norvegicus) (UniProt P62483). Kind of test: inhibitors of rat Kvbeta2 reductase activity – biochemical, NADPH fluorescence, primary screen (AID 622;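 active means fluorescence slope higher than the sample average by over 3 SD, cut at about -0.22 in these data, passing the limit was not always enough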;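 further: slope of raw intensity against log time taken from 70 to 1610 s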). To be noted: recombinant KvBeta, 4-cyanobenzaldehyde reduction, at 10 µM, stronger effect = higher value.
Sequence of Voltage-gated potassium channel subunit beta-2 (Rattus norvegicus) (P62483 whole entry, looked up): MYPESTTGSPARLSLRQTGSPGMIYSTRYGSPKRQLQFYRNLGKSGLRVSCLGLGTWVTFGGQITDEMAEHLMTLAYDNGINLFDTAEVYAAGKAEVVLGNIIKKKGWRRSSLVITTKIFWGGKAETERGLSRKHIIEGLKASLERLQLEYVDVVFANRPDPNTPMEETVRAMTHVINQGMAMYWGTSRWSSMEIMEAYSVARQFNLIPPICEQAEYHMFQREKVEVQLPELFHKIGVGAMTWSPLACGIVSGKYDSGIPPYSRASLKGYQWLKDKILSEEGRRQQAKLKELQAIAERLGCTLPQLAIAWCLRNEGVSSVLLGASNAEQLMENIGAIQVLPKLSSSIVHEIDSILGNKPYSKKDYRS
The target is the same in test [6]. Kind of test: enhancers of rat Kvbeta2 NADPH turnover – biochemical, NADPH fluorescence, primary screen (AID 623;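 active means NADPH fluorescence slope more negative than the mean of all samples by about 3 SD, 99.7% confidence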;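 further: fluorescence intensity change per second fitted from 20 to 320 s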). To be noted: Recombinant KvBeta, NADPH fluorescence decrease slope, 10 min; at 10 µM; stronger effect = lower value.
Test [7] concerns the target Muscarinic acetylcholine receptor M4 (Homo sapiens) (UniProt P08173). Kind of test: M4-linked GIRK flux change, two-sided – cell-based, HEK293 M4/GIRK, thallium flux, BTC-AM, M4 allosteric agonist project, primary screen (AID 625;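 active means fluorescence slope after compound addition differing from the mean of all tested samples at 99.7% confidence, mostly higher but some lower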;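 further: thallium influx through GIRK channels coupled to M4 in HEK293 cells with BTC-AM dye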). To be noted: at 10 µM, actives lie on both sides. In outline:
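assay system = HEK293 cells with M4 receptor and GIRK channels | medium = pH 7.3 thallium assay buffer | doses = 10 µM final, single point | timing = cells overnight at 37 °C, BTC-AM loading 1 h, reads 2 min total | signal = BTC-AM fluorescence, 1 Hz kinetic reads | read-out = post-addition slope, 15–24 s, of baseline-normalized fluorescence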

Test [8] can be described thus: inhibitors of larval lipid processing in zebrafish, primary screen, whole organism, PED6 fluorescence, gall bladder and intestine (AID 686;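 active means a full or partial loss of lipid-probe fluorescence in the fish gall bladder, intestine or both, judged by eye; inactive means no fluorescence loss, or compound toxic to the fish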;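 further: larvae 5 to 7 days old with five fish per well; signal comes from phospholipase A2 cleavage of quenched PED6 carried via bile; overnight exposure to compound and PED6 before scoring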). To be noted: Zebrafish larvae PED6 lipid processing, fluorescence scoring; screened at 20 µM (by protocol). In outline:
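Also added: quenched phospholipase substrate PED6, 100 nM final, ingested by larvae; System: zebrafish larvae, 5-7 d; Quantity: 5 larvae per well; Compound: 20 µM single dose; Schedule: overnight compound and PED6 incubation; Read-out: visual per-well fluorescence inhibition score; Measured by: By-eye fluorescence microscopy; Medium: E3.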

Test [9] can be described thus: loss of swimming-algae plug formation – whole organism, Chlamydomonas reinhardtii, WT vs cilia-less mutant, absorbance, 96-well, primary screen (AID 463189;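 active means inhibition at or above 50% relative to wild type and mutant plate controls; inactive means inhibition below 50%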;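 further: 0% = wild type cc124 cells in DMSO and 100% = ciliumless bld1 mutant cells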). To be noted: Chlamydomonas reinhardtii gravitaxis, OD600 absorbance, 2 days; at 10 µM; stronger effect = higher value.
The mark [10] stands for this setting: measured here: cell density z-score.
[11] abbreviates: measured here: nuclear c-Myc green intensity z-score.
The mark [12] stands for this setting: measured here: nuclear pErk red intensity z-score, stronger effect = higher value.

The structures appear in SMILES notation. The source made the active and inactive calls.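 How the source made its calls, unless noted: active means visually confirmed hit in the image check and inhibition above 20%; inconclusive means visually confirmed hit but inhibition not above 20%; inactive means no visual hit in the image check.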

Sequence of Muscarinic acetylcholine receptor M4 (Homo sapiens) (P08173 whole entry, looked up): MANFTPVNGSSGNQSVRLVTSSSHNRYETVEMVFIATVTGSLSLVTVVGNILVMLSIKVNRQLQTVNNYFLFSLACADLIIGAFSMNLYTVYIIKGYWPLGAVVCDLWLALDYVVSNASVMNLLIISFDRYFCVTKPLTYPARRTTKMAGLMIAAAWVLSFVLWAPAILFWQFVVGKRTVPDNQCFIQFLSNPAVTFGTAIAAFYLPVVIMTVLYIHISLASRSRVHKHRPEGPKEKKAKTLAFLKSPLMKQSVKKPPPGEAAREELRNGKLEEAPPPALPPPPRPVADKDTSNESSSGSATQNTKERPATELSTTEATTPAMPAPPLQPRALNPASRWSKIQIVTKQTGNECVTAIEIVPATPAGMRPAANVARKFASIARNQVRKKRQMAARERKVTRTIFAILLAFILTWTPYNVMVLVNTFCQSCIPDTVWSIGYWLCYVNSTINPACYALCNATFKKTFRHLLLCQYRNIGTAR

In general, inhibition refers to the drop in the measured response relative to a control, in per cent. `CCc1[nH]c(=O)c(C#N)c2c1CCCC2`: the cell count in test [1] is 388. Moreover, the inhibition in [1] is -8.1% (inactive); in test [2], -57.4% (inactive); in [4], -12.6% (inactive); in test [9], 26.8% (inactive). The nuclei count in test [2] turned out to be 173%. For the same molecule, the z-score in [3] (setting [10]) is -0.973; in [3] (setting [11]), 0.856; in test [3] (setting [12]), 2.79. Further, the fluorescence slope is -0.495 (inactive) in test [5] and 0.00393 (inactive) in test [7]. In addition, the NADPH fluorescence slope in test [6] is -0.000126 (inactive). Further, the call in test [8] was inactive.
For `Cc1cc(C)c(S(=O)(=O)O)c(C)n1`, in test [1], the cell count worked out at 533. The inhibition in [1] was -13.8% (inactive); in test [2] it was 6.7% (inactive); in test [4] it was -5.95% (inactive); in test [9] it was -7.08% (inactive). In test [2], the nuclei count came out at 203%. The results for the z-score in test [3] (setting [10]), in test [3] (setting [11]) and in test [3] (setting [12]) were -0.302, 0.575 and 0.985, respectively. Also, the fluorescence slope in [5] is -0.393 (inactive); in test [7] it was 0.00523 (inactive). Also, in [6], the NADPH fluorescence slope was -4.7e-05 (inactive). Also, the outcome in [8] was inactive.
Take `CCCSc1nnc(NC(=O)Nc2ccccc2)s1`: the cell count in [1] stood at 655. Besides, the inhibition in [1] was -20.6% (inactive); in [2], -53.8% (inactive); in test [4] it was 5.35% (inactive); in test [9], -6.45% (inactive). The molecule further registered a nuclei count in test [2] of 184%. The figures for the z-score in test [3] (setting [10]), in [3] (setting [11]) and in test [3] (setting [12]) were 0.599, -1.15 and -0.322, respectively. Further, the fluorescence slope in test [5] was -0.484 (inactive); in [7], 0.00763 (inactive). In addition, in test [6], the NADPH fluorescence slope is -5.4e-05 (inactive). Besides, the outcome in [8] was inactive.
Take `CC1=C(C#N)C(=O)OC(C)(C)C1`: the cell count in [1] was determined as 660. Further, the inhibition in [1] was -3.9% (inactive); in test [2] it was -22.9% (inactive); in [4], -1.98% (inactive); in test [9], -18.3% (inactive). The same molecule yielded a nuclei count in [2] of 101%. In addition, the z-score in test [3] (setting [10]) is -2.1; in test [3] (setting [11]) it was 0.204; in test [3] (setting [12]), -1.02. Besides, the values for the fluorescence slope in test [5] and in test [7] were -0.489 (inactive) and 0.00496 (inactive), respectively. The NADPH fluorescence slope in [6] is -7.4e-05 (inactive). Moreover, the molecule was classed as inactive in test [8].
Take `CCc1[nH]c(=O)c(C#N)c2c1CSC(C)(C)C2`: the cell count in test [1] is 678. Besides, the inhibition in [1] is -9.4% (inactive); in [2] it was -211% (inactive); in test [4] it was -6.06% (inactive); in [9], 11.4% (inactive). The molecule further registered a nuclei count in test [2] of 166%. For the same molecule, the z-score in test [3] (setting [10]) is 0.402; in test [3] (setting [11]) it was 0.0532; in test [3] (setting [12]) it was -0.896. Besides, the fluorescence slope in [5] is -0.471 (inactive); in test [7] it was 0.00604 (inactive). Besides, the NADPH fluorescence slope in test [6] is -6.8e-05 (inactive). In addition, in test [8], the outcome was inactive.
`Cn1c(=O)[nH]c2cc(Cl)cnc21`: the cell count in test [1] worked out at 378. Also, the inhibition in [1] is -14% (inactive); in test [2], -133% (inactive); in [4] it was 3.42% (inactive); in [9], 9.47% (inactive). The same molecule displayed a nuclei count in [2] of 108%. The z-score is 0.823 in [3] (setting [10]), -0.334 in test [3] (setting [11]) and -1.3 in test [3] (setting [12]). In addition, the fluorescence slope in [5] is -0.492 (inactive); in test [7], 0.00408 (inactive). The NADPH fluorescence slope in [6] was -3.9e-05 (inactive). For the same molecule, the molecule was classed as inactive in test [8].
Turning to `Cc1nc2c(c(N3CCOCC3)n1)OCC(=O)N2`, the cell count in test [1] turned out to be 562. Further, the inhibition is -5.6% (inactive) in test [1], -63.7% (inactive) in test [2], -4.59% (inactive) in [4] and 31.8% (inactive) in test [9]. In addition, the nuclei count in [2] came to 132%. Also, the z-score in [3] (setting [10]) was -1.14; in test [3] (setting [11]) it was 0.329; in test [3] (setting [12]) it was 1.34. The fluorescence slope in test [5] was -0.454 (inactive); in [7] it was 0.00529 (inactive). In test [6], the NADPH fluorescence slope was -9.1e-05 (inactive). In [8], the outcome was inactive.
